pIC50: −log10 of the molar value. Where only a bound is given, the exact number is not on record here.

For data set [1], the target named is T1, Melanin-concentrating hormone receptor 1 (Homo sapiens, UniProt Q99705). Nature of the data set: Inhibition of melanin concentrating hormone receptor 1 from human neuronal IMR-32 cells. It counts as cell-based.
Data set [2] has as its target T1, Melanin-concentrating hormone receptor 1. Nature of the data set: Inhibition of melanin concentrating hormone receptor 1-mediated [Ca2+] release in human neuronal IMR-32 cells. In kind it is functional, cell-based.
A short description of data set [3]: Area under concentration time curve in brain of mice following peroral administration of 10 mg/kg of the compound. In kind it is ADME, organism-based. More on the design: dose 10 mg/kg, route oral. Particulars: mouse, in vivo, po. The method, boiled down:
(§1)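 DIO mice given a single 10 mg/kg oral dose in 1% Tween-80 in water. Plasma and brain drug levels were measured over time. Cmax is the average of the three mice with the highest concentrations. AUC0-t was calculated by the linear trapezoidal rule, and the residual area (Ct/β) was added to give AUC0-∞. C12h is the brain level at 12 h postdose.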

The nature of data set [4]: Area under concentration time curve in plasma of mice following peroral administration of 10 mg/kg of the compound. In kind it is ADME, organism-based. The arrangement: dose 10 mg/kg, route oral. As to conditions: mouse, in vivo, po. The method, boiled down: as §1
Data set [5] in a line: Maximum concentration in brain of mice following peroral administration at 10 mg/kg; n=3. In kind it is ADME, organism-based. More on the design: dose 10 mg/kg, route oral. As to conditions: mouse, po. The method, boiled down:
as §1

Data set [6] in a line: Maximum concentration in brain of mice at 12 hours following peroral administration at 10 mg/kg; n=3. It counts as ADME, organism-based. The arrangement: dose 10 mg/kg, route oral. As to conditions: mouse, po. The method, boiled down:
as §1

Data set [7] can be described thus: Area under concentration time curve in brain of mice following peroral administration at 10 mg/kg; n=3. It counts as ADME, organism-based. More on the design: dose 10 mg/kg, route oral. As to conditions: mouse, in vivo, po. Summed up: as §1
Data set [8] in a line: Area under concentration time curve in plasma of mice following peroral administration at 10 mg/kg; n=3. In kind it is ADME, organism-based. Particulars: mouse, in vivo, po. The arrangement: dose 10 mg/kg, route oral. The method, boiled down: as §1
Data set [9] in a line: Maximum concentration of the compound in brain of mice following peroral administration at 10 mg/kg; n=3. More on the design: dose 10 mg/kg, route oral. Particulars: mouse, po. It counts as ADME, organism-based. The method, boiled down: as §1
Data set [10] has as its system Mus musculus. Nature of the data set: Body weight of mice on day 14 following peroral administration at 10 mg/kg, twice a day; n = 12. It counts as functional. As to conditions: route oral. Summed up: (§2)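 Chronic study in DIO mice fed a high-fat diet ad libitum. Dosing was by oral gavage, bid for 14 days, in 4 mL/kg of 1% Tween-80 in water, with vehicle controls. Body weight and food intake were recorded on days 1, 4, 7, 11 and 14. Body-weight change is in grams relative to day 0, and % change is relative to vehicle. Mean ± SEM, n = 12.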

The test system of data set [11] is Mus musculus. As to the kind of experiment: Body weight of mice on day 14 following peroral administration at 30 mg/kg, twice a day; n = 12. In kind it is functional. As to conditions: route oral. Summed up:
as §2

A short description of data set [12]: Concentration in brain of mice,17 hours after administration of final dose at 30 mg/kg, twice a day. It counts as ADME, organism-based. The arrangement: dose 30 mg/kg. Particulars: mouse, read-out: Cmax. Summed up: (§3)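 DIO mice received the test compound orally, bid, in 1% Tween-80 in water for 14 days. Plasma and brain drug concentrations were measured 1 h (taken as Cmax) or 17 h after the final dose on day 14. Mean ± SEM, n = 3.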

Data set [13] has as its system Mus musculus. As to the kind of experiment: Change in body weight of mice on day 14 following peroral administration at 30 mg/kg, twice a day; n = 12; body weight at day 0 = 45 g. It counts as functional. Particulars: route oral. Summed up:
as §2

The subject of data set [14] is Mus musculus. Nature of the data set: Change in body weight of mice on day 14 following peroral administration at 10 mg/kg, twice a day; n = 12; body weight at day 0 = 44.7 g. In kind it is functional. As to conditions: route oral. Summed up:
as §2

A short description of data set [15]: Concentration in brain of mice,1 hour after administration of final dose at 10 mg/kg, twice a day. In kind it is ADME, organism-based. More on the design: dose 10 mg/kg. As to conditions: mouse, read-out: Cmax. The method, boiled down:
as §3

Data set [16] is described as follows: Concentration in brain of mice,1 hour after administration of final dose at 30 mg/kg, twice a day. In kind it is ADME, organism-based. More on the design: dose 30 mg/kg. As to conditions: mouse, read-out: Cmax. The method, boiled down:
as §3

Data set [17] is described as follows: Concentration in plasma of mice,1 hour after administration of final dose at 10 mg/kg, twice a day. In kind it is ADME, organism-based. Particulars: mouse, read-out: Cmax. More on the design: dose 10 mg/kg. Summed up:
as §3

The nature of data set [18]: Concentration in plasma of mice,1 hour after administration of final dose at 30 mg/kg, twice a day. In kind it is ADME, organism-based. The arrangement: dose 30 mg/kg. As to conditions: mouse, read-out: Cmax. Summed up:
as §3

The nature of data set [19]: Concentration in brain of mice,17 hours after administration of final dose at 10 mg/kg, twice a day. It counts as ADME, organism-based. More on the design: dose 10 mg/kg. As to conditions: mouse, read-out: Cmax. Summed up:
as §3

Data set [20] is described as follows: Concentration in plasma of mice,17 hours after administration of final dose at 10 mg/kg, twice a day. In kind it is ADME, organism-based. The arrangement: dose 10 mg/kg. Particulars: mouse, read-out: Cmax. Summed up: as §3
Data set [21] in a line: Concentration in plasma of mice,17 hours after administration of final dose at 30 mg/kg, twice a day. It counts as ADME, organism-based. As to conditions: mouse, read-out: Cmax. More on the design: dose 30 mg/kg. Summed up: as §3
Data set [22] concerns Mus musculus. Nature of the data set: Body weight of mice on day 14 following peroral administration at 10 mg/kg, 4 times a day; n = 12. As to conditions: route oral. In kind it is functional.
Data set [23] has as its system Mus musculus. Nature of the data set: Change in body weight of mice on day 14 following peroral administration at 10 mg/kg, 4 times a day; n = 12; body weight at day 0 = 43.2 g. In kind it is functional. As to conditions: route oral.

T1 sequence (Q99705 whole entry): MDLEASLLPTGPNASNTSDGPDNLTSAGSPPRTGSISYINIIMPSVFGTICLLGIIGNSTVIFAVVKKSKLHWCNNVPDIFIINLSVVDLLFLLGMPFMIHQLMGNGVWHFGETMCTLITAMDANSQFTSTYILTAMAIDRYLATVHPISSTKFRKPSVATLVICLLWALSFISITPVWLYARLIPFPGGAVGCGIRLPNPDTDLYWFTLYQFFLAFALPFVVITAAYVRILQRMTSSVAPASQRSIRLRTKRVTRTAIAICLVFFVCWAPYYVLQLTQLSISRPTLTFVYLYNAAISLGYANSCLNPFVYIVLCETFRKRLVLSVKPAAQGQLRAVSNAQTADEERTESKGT

A word on the pIC50: it is the IC50 on a negative log10 scale, so that one unit is a factor of ten. High values mean a low IC50, low ones a high IC50. Regarding `O=C(Cc1ccc(OCc2ccccc2)cc1)Nc1ccc2c(c1)ncn2CCN1CCCC1`, the results for the negative-log IC50 (pIC50) in data set [1] and in [2] were 6.11 and < 5.00, respectively.

Regarding `O=C(Cc1ccc(OCc2ccccc2)cc1)Nc1ccc2ccn(CCN3CCCC3)c2c1`, the pIC50 is 7.66 in data set [1] and 5.83 in data set [2]. Moreover, the figures for the AUC in [3] and in [4] were 0.348 µg/h/g and 1.37 µg/h/mL, respectively.

For the compound `O=C(Cc1ccc(OCc2ccccc2)cc1)Nc1ccc2cn(CCN3CCCC3)nc2c1`, the negative-log IC50 (pIC50) in [1] is 6.84; in data set [2] it was 6.06.

As a reminder, the Cmax is the highest concentration seen after dosing. On to `O=C(Cc1ccc(OCc2ccccc2)cc1)Nc1cccc2nn(CCN3CCCC3)cc12`, for which the values for the negative-log IC50 (pIC50) in data set [1] and in data set [2] were 7.38 and 6.54, respectively. Further, the figures for the peak concentration (Cmax) in data set [5] and in data set [6] were 214 ng/g and 12.3 ng/g, respectively. The AUC in data set [7] was 0.214 µg/h/g; in data set [8] it was 2.09 µg/h/g.

For the compound `O=C(Cc1ccc(OCc2ccccc2)cc1)Nc1ccc2ncn(CCN3CCCC3)c2c1`, the values for the pIC50 in [1] and in data set [2] were 6.79 and < 5.00, respectively. The Cmax in data set [9] worked out at 54.4 ng/g. The AUC worked out at 0.244 µg/h/g in data set [7] and 0.937 µg/h/g in data set [8].

Take `O=C(Cc1ccc(OCc2ccccc2)cc1)Nc1ccc2nn(CCN3CCCC3)cc2c1`: the negative-log IC50 (pIC50) was 5.70 in data set [1] and < 5.00 in data set [2].

As to `O=C(Cc1ccc(OCc2ccccc2)cc1)Nc1ccc2c(cnn2CCN2CCCC2)c1`, the pIC50 was 6.25 in data set [1] and < 5.00 in [2]. For the same compound, the figures for the Cmax in data set [5] and in data set [6] were 4260 ng/g and 76 ng/g, respectively. The AUC in data set [7] came to 10.4 µg/h/g; in data set [8], 8.51 µg/h/g.

In the case of `O=C(CNCc1ccc(Oc2ccccc2)cc1)Nc1ccc2ncn(CCN3CCCC3)c2c1`, the results for the negative logarithm of the IC50 (pIC50) in [1] and in data set [2] were 6.52 and 5.74, respectively. Further, the results for the AUC in data set [3] and in data set [4] were 0.674 µg/h/g and 1.16 µg/h/mL, respectively.

In the case of `O=C(Cc1ccc(OCc2ccccc2)cc1)Nc1ccc2cnn(CCN3CCCC3)c2c1`, the values for the Body weight in [10] and in data set [11] were 42.6 g and 39.7 g, respectively. For the same compound, the concentration at 17 h in data set [12] was found to be 5.35 ng/mL; in data set [19], 7.02 ng/mL; in data set [20], 0.39 ng/mL; in data set [21], 2.23 ng/mL. Also, the pIC50 in data set [1] was 8.85; in [2] it was 7.96. The Activity in data set [13] is -15.2%; in [14], -8.25%. For the same compound, the figures for the peak concentration (Cmax) in [5] and in data set [6] were 177 ng/g and 29 ng/g, respectively. For the same compound, the concentration at 1 h is 115 ng/mL in data set [15], 233 ng/mL in [16], 168 ng/mL in [17] and 824 ng/mL in [18]. For the same compound, the AUC in data set [7] is 1.33 µg/h/g; in data set [8] it was 2.12 µg/h/g.

For `O=C(Cc1ccc(OCc2ccccc2)cc1)Nc1cccc2c1cnn2CCN1CCCC1`, the negative logarithm of the IC50 (pIC50) is 7.61 in [1] and 7.15 in data set [2]. Besides, the Cmax in data set [5] stood at 464 ng/g; in data set [6] it was 8.11 ng/g. Also, the figures for the AUC in [7] and in data set [8] were 1.18 µg/h/g and 0.611 µg/h/g, respectively.

As to `CCN[C@@H](C)Cc1cccc(C(F)(F)F)c1` [DEXFENFLURAMINE], in [22], the Body weight was 40.4 g. Further, in data set [23], the Activity is listed as -10.1%.

(Values after ChEMBL document CHEMBL1142689, “Identification of 2-(4-benzyloxyphenyl)-N- [1-(2-pyrrolidin-1-yl-ethyl)-1H-indazol-6-yl]acetamide, an orally efficacious melanin-concentrating hormone receptor 1 antagonist for the treatment of obesity” (J Med Chem, 2005).)
